The values below come from ChEMBL document CHEMBL1132344, “Novel calcium antagonists with both calcium overload inhibition and antioxidant activity. 2. Structure-activity relationships of thiazolidinone derivatives” (J Med Chem, 1999).

The species named for test [1] is Rattus norvegicus. Nature of the test: Compound was tested in vitro for [Ca2+] antagonistic activity in K+-depolarized isolated rat aorta. The class given is functional. In outline:
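Thoracic aorta rings (2–3 mm) from male Sprague–Dawley rats (350–550 g), isometric tension in Krebs–Henseleit pH 7.4, 37 °C, 95% O2/5% CO2, 2 g resting tension. After a priming 30 mM K+ contraction and washout, second 30 mM K+ contraction; compound added cumulatively in half-log steps. IC50 = concentration relaxing contraction to 50%; mean ± SE, 2–8 experiments.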

The species entered for test [2] is Rattus norvegicus. Nature of the test: Compound was tested for [Ca2+] overload inhibitory activity in the veratridine-induced [Ca2+] overload model of rat cardiac myocytes. It is filed as functional, organism-based. An outline of the steps: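 Ventricular myocytes isolated from male Sprague–Dawley rats (300–500 g) by enzyme perfusion; rod-shaped cells exposed to compound 30 min, then 50 μg/mL veratridine added. Survival judged by cell shape 5 min later. Value is molar concentration inhibiting cell death by >80%; 2–8 experiments, >50 rod-shaped myocytes each.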

The species entered for test [3] is Oryctolagus cuniculus. Nature of the test: In vitro inhibitory activity on soybean lipoxygenase-induced lipid peroxidations of rabbit low-density lipoprotein (LDL) at 0.5 uM dosage. The class given is functional. An outline of the steps:
(§1)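 Rabbit LDL (Havel method) with compound, oxidised by soybean lipoxygenase type-1S (40 μg/mL final) for 24 h at 37 °C in CO2 incubator. LDL fraction separated by gel-permeation chromatography; fluorescence read at ex 360/em 430 nm. Expressed as percent of control.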

Test [4] is filed under the species Oryctolagus cuniculus. Nature of the test: In vitro inhibitory activity on soybean lipoxygenase-induced lipid peroxidations of rabbit low-density lipoprotein (LDL) at 5 uM dosage. The class given is functional, organism-based. An outline of the steps: as §1
Test [5] is filed under the species Oryctolagus cuniculus. Nature of the test: in vitro inhibitory activity on soybean lipoxygenase-induced lipid peroxidations of rabbit low-density lipoprotein (LDL) at 0.5 uM dosage. It is filed as functional. In outline:
as §1

Test [6] is filed under the species Oryctolagus cuniculus. Nature of the test: in vitro inhibitory activity on soybean lipoxygenase-induced lipid peroxidations of rabbit low-density lipoprotein (LDL) at 5 uM dosage. The class given is functional, organism-based. In outline: as §1
Another test relates to Canis familiaris. Nature of the test: Effect on coronary blood flow (CBF) by intravenous administration of compound in anesthetized dogs. The class given is functional, Canis lupus familiaris. Set-up: concentration or dose not given beside the values. In outline: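 Male beagles (9–14 kg) under pentobarbital (35 mg/kg iv, then 3–5 mg/kg/h infusion), artificially ventilated, left thoracotomy. Compound given iv via cephalic vein at […]. Coronary blood flow change expressed as maximal percent change from pre-dose value; mean ± SE from 5–6 dogs or a single experiment.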

SMILES strings stand for the structures.

One may read the IC50 as the concentration needed to halve the response being measured. On to `COc1cc(C2SCC(=O)N2CCCN(C)CCOc2ccc3c(c2)OCO3)cc(OC)c1O` (stereo not drawn), for which the IC50 in the test filed under Rattus norvegicus [1] (Rattus norvegicus, Aorta) is 4100 nM.
Same read-out and setting: for `Cc1cc(C2SCC(=O)N2CCCN(C)CCOc2ccc3c(c2)OCO3)c(C)c(C)c1O` (stereo not drawn) the value was 630 nM.
Regarding `Cc1cc(C(C)(C)C)c(O)c(C(C)(C)C)c1` [BUTYLATED HYDROXYTOLUENE], the IC50 worked out at 19700 nM in the test listed under Rattus norvegicus [1] (Rattus norvegicus, Aorta) and 900 nM in the test listed under Rattus norvegicus [2] (Rattus norvegicus).
`CN(CCCN1C(=O)CSC1c1cc(C(C)(C)C)c(O)c(C(C)(C)C)c1)CCOc1ccc2c(c1)OCO2` (stereo in doubt; 1) [listing 1 of 2 here]: the LDL oxidation in the test listed under Oryctolagus cuniculus [3] was 12.9%; in the test filed under Oryctolagus cuniculus [4], 3%.
On to `CN(CCCN1C(=O)CSC1c1cc(C(C)(C)C)c(O)c(C(C)(C)C)c1)CCOc1ccc2c(c1)OCO2` (single isomer, unassigned; (-)) [listing 1 of 2 here], for which the LDL oxidation was 16.4% in the test filed under Oryctolagus cuniculus [5] and 3.9% in the test filed under Oryctolagus cuniculus [6].
In the case of `CCN(CCCN1C(=O)CSC1c1cc(C(C)(C)C)c(O)c(C(C)(C)C)c1)CCOc1ccc2c(c1)OCO2` (stereo not drawn), the CBF increasing activity in the test on Canis familiaris was 52%. Besides, the LDL oxidation came out at 16.8% in the test filed under Oryctolagus cuniculus [5] and 6.4% in the test listed under Oryctolagus cuniculus [6]. For the same compound, the concentration for half-maximal inhibition (IC50) in the test filed under Rattus norvegicus [1] (Rattus norvegicus, Aorta) came to 63 nM; in the test listed under Rattus norvegicus [2] (Rattus norvegicus), 320 nM.
With `CN(CCCN1C(=O)CSC1c1cc(C(C)(C)C)c(O)c(C(C)(C)C)c1)CCOc1ccc2c(c1)OCO2` (stereo in doubt; 1) [listing 2 of 2 here], in the test on Canis familiaris, the CBF increasing activity worked out at 96%. This compound also had an IC50 in the test listed under Rattus norvegicus [1] of 62 nM.
For `CN(CCCOc1ccc2c(c1)OCO2)CCCN1C(=O)CSC1c1cc(C(C)(C)C)c(O)c(C(C)(C)C)c1` (stereo not drawn), the CBF increasing activity with Canis familiaris came out at 23%. Further, the LDL oxidation in the test listed under Oryctolagus cuniculus [5] is 16.4%; in the test listed under Oryctolagus cuniculus [6], 3.9%. For the same compound, the IC50 in the test listed under Rattus norvegicus [1] (Rattus norvegicus, Aorta) is 78 nM; in the test filed under Rattus norvegicus [2] (Rattus norvegicus), 320 nM.
Regarding `CN(CCCN1C(=O)CSC1c1ccc(O)cc1)CCOc1ccc2c(c1)OCO2` (stereo not drawn), in the test filed under Rattus norvegicus [1] (Rattus norvegicus, Aorta), it took 2600 nM to reach half-maximal inhibition (IC50).
In the case of `Cc1cc(C2SCC(=O)N2CCCN(C)CCOc2ccc3c(c2)OCO3)cc(C(C)(C)C)c1O` (stereo not drawn), in the test filed under Rattus norvegicus [1] (Rattus norvegicus, Aorta), it took 280 nM to reach half-maximal inhibition (IC50).
`CC(C)(C)c1cc(C2SCC(=O)N2CCCNCCOc2ccc3c(c2)OCO3)cc(C(C)(C)C)c1O` (stereo not drawn): the IC50 in the test filed under Rattus norvegicus [1] (Rattus norvegicus, Aorta) came to 160 nM; in the test filed under Rattus norvegicus [2] (Rattus norvegicus), 1000 nM.
In the case of `CN(CCCCCN1C(=O)CSC1c1cc(C(C)(C)C)c(O)c(C(C)(C)C)c1)CCOc1ccc2c(c1)OCO2` (stereo not drawn), in the test listed under Oryctolagus cuniculus [6], the LDL oxidation came to 5.9%. In the test filed under Rattus norvegicus [1] (Rattus norvegicus, Aorta), this compound returned a concentration for half-maximal inhibition (IC50) of 280 nM.
In the case of `CN(CCCN1C(=O)CSC1c1cc(C(C)(C)C)c(O)c(C(C)(C)C)c1)CCOc1ccc2c(c1)OCO2` (single isomer, unassigned; (+)) [listing 1 of 2 here], the LDL oxidation in the test listed under Oryctolagus cuniculus [5] is 13.5%; in the test filed under Oryctolagus cuniculus [6], 5.9%.
Consider `CN(CCCN1C(=O)CSC1c1cc(C(C)(C)C)c(O)c(C(C)(C)C)c1)CCOc1ccc2c(c1)OCO2` (single isomer, unassigned; (+)) [listing 2 of 2 here], for which the CBF increasing activity with Canis familiaris is on record as 16%. Moreover, the half-inhibitory concentration (IC50) in the test listed under Rattus norvegicus [1] was 340 nM; in the test listed under Rattus norvegicus [2], 320 nM.
Turning to `CN(CCCN1C(=O)CSC1c1cc(C(C)(C)C)c(O)c(C(C)(C)C)c1)CCOc1ccc2c(c1)OCO2` (single isomer, unassigned; (-)) [listing 2 of 2 here], the CBF increasing activity with Canis familiaris was 117%. In addition, the figures for the IC50 in the test listed under Rattus norvegicus [1] and in the test filed under Rattus norvegicus [2] were 33 nM and 320 nM, respectively.
For the compound `CN(CCCCN1C(=O)CSC1c1cc(C(C)(C)C)c(O)c(C(C)(C)C)c1)CCOc1ccc2c(c1)OCO2` (stereo not drawn), the half-inhibitory concentration (IC50) was 210 nM in the test filed under Rattus norvegicus [1] (Rattus norvegicus, Aorta) and 1000 nM in the test filed under Rattus norvegicus [2] (Rattus norvegicus).
In the test filed under Rattus norvegicus [1] (Rattus norvegicus, Aorta), `CN(CCOc1ccc2c(c1)OCO2)CCN1C(=O)CSC1c1cc(C(C)(C)C)c(O)c(C(C)(C)C)c1` (stereo not drawn) registered a half-maximal inhibitory concentration (IC50) of 360 nM.
Turning to `Cc1c(C)c2c(c(C)c1O)CC[C@@](C)(CCC[C@H](C)CCC[C@H](C)CCCC(C)C)O2` [ALPHA-TOCOPHEROL], the IC50 in the test filed under Rattus norvegicus [1] (Rattus norvegicus, Aorta) was found to be 60200 nM; in the test listed under Rattus norvegicus [2] (Rattus norvegicus), 13200 nM.
In the test filed under Rattus norvegicus [1] (Rattus norvegicus, Aorta), `CN(CCCN1C(=O)CSC1c1ccc(O)c(C(C)(C)C)c1)CCOc1ccc2c(c1)OCO2` (stereo not drawn) yielded an IC50 of 560 nM.
For `COc1ccc([C@@H]2Sc3ccccc3N(CCN(C)C)C(=O)[C@@H]2OC(C)=O)cc1` [DILTIAZEM], the CBF increasing activity in the test with Canis familiaris was 86%. The LDL oxidation in the test listed under Oryctolagus cuniculus [5] came to 109%; in the test listed under Oryctolagus cuniculus [6], 111%. Moreover, the IC50 in the test filed under Rattus norvegicus [1] (Rattus norvegicus, Aorta) is 100 nM; in the test filed under Rattus norvegicus [2] (Rattus norvegicus), more than 10000 nM.
In the test filed under Rattus norvegicus [1] (Rattus norvegicus, Aorta), `CCc1cc(C2SCC(=O)N2CCCN(C)CCOc2ccc3c(c2)OCO3)cc(CC)c1O` (stereo not drawn) yielded an IC50 of 320 nM.
With `CN(CCCN1C(=O)C[S+]([O-])C1c1cc(C(C)(C)C)c(O)c(C(C)(C)C)c1)CCOc1ccc2c(c1)OCO2` (stereo not drawn), half-maximal inhibition in the test listed under Rattus norvegicus [1] (Rattus norvegicus, Aorta) (IC50) was put at 790 nM.
Regarding `COc1c(C(C)(C)C)cc(C2SCC(=O)N2CCCN(C)CCOc2ccc3c(c2)OCO3)cc1C(C)(C)C` (stereo not drawn), the LDL oxidation is 91.6% in the test filed under Oryctolagus cuniculus [5] and 39.7% in the test filed under Oryctolagus cuniculus [6]. In addition, the IC50 in the test listed under Rattus norvegicus [1] (Rattus norvegicus, Aorta) was determined as 36 nM; in the test filed under Rattus norvegicus [2] (Rattus norvegicus), 1000 nM.
As for `CC(C)N(CCCN1C(=O)CSC1c1cc(C(C)(C)C)c(O)c(C(C)(C)C)c1)CCOc1ccc2c(c1)OCO2` (stereo not drawn), the IC50 in the test listed under Rattus norvegicus [1] (Rattus norvegicus, Aorta) stood at 450 nM; in the test listed under Rattus norvegicus [2] (Rattus norvegicus) it was 1000 nM.
On the same counts, the results for `CC(C)c1cc(C2SCC(=O)N2CCCN(C)CCOc2ccc3c(c2)OCO3)cc(C(C)C)c1O` (stereo not drawn) are 140 nM and 320 nM.
In the test listed under Rattus norvegicus [1] (Rattus norvegicus, Aorta), `CN(CCCN1C(=O)CSC1c1cc(Cl)c(O)c(Cl)c1)CCOc1ccc2c(c1)OCO2` (stereo not drawn) showed an IC50 of more than 10000 nM.
Still for that read-out and setting: the same measure for `Cc1cc(C2SCC(=O)N2CCCN(C)CCOc2ccc3c(c2)OCO3)cc(C)c1O` (stereo not drawn): 2300 nM; for `CC(C)(C)c1cc(C2SCC(=O)N2CCCN(CCO)CCOc2ccc3c(c2)OCO3)cc(C(C)(C)C)c1O` (stereo not drawn): 320 nM.
For the compound `CN(CCCN1C(=S)CSC1c1cc(C(C)(C)C)c(O)c(C(C)(C)C)c1)CCOc1ccc2c(c1)OCO2` (stereo not drawn), the LDL oxidation in the test listed under Oryctolagus cuniculus [5] was found to be 22.8%; in the test listed under Oryctolagus cuniculus [6], 11.3%. Also, the half-inhibitory concentration (IC50) in the test listed under Rattus norvegicus [1] (Rattus norvegicus, Aorta) is 160 nM.
Regarding `CN(CCCCOc1ccc2c(c1)OCO2)CCCN1C(=O)CSC1c1cc(C(C)(C)C)c(O)c(C(C)(C)C)c1` (stereo not drawn), the IC50 in the test listed under Rattus norvegicus [1] (Rattus norvegicus, Aorta) was determined as 200 nM; in the test listed under Rattus norvegicus [2] (Rattus norvegicus), 320 nM.
